In assay [1] the target is Delta-aminolevulinic acid dehydratase (Pseudomonas aeruginosa (strain ATCC 15692 / PAO1 / 1C / PRS 101 / LMG12228)) (UniProt Q59643). The assay is described as follows: Stimulation of Pseudomonas aeruginosa PAO1 recombinant PBGS using 5 mM 5-ALA as substrate assessed as increase in Vmax at 50 to 200 uM at pH 8 by buffer scan assay in presence of 1 mM MgCl2 and 1 to 1000 mM KCl.

Assay [2] deals with T1, Delta-aminolevulinic acid dehydratase (Wolbachia sp. subsp. Brugia malayi (strain TRS), UniProt Q5GSR3).
T1 sequence (Q5GSR3 whole entry): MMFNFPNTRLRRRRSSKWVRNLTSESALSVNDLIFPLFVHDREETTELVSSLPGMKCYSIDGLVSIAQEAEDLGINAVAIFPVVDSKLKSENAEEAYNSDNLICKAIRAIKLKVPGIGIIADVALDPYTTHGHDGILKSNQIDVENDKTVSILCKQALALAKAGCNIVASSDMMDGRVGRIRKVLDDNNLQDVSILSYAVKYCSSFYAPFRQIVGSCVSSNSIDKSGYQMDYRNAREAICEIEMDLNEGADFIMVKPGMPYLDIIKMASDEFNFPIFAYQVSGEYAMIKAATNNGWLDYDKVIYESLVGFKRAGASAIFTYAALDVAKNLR
The assay is described as follows: Inhibition of C-terminal His-tagged Wolbachia PBGS using 5-ALA as substrate.

For assay [3], the target named is Delta-aminolevulinic acid dehydratase (Pseudomonas aeruginosa (strain ATCC 15692 / PAO1 / 1C / PRS 101 / LMG12228)) (UniProt Q59643). Briefly: Stimulation of Pseudomonas aeruginosa PAO1 recombinant PBGS using 5-ALA as substrate relative to control. In a few lines: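 His-tagged PaPBGS at 150 nM subunit in 100 mM Tris-HCl pH 8.0 with 1 mM MgCl2, 100 mM KCl and 0.2 mM 5-ALA, 10 min at 36 °C, with turnover at most 30%. Porphobilinogen read with Ehrlich's reagent. Activity normalized to 6.7% DMSO control as 100%. EC50 from variable-slope agonist fit.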

The target of assay [4] is Delta-aminolevulinic acid dehydratase (Yersinia enterocolitica W22703) (UniProt F4MUJ9). Briefly: Stimulation of Yersinia enterocolitica recombinant PBGS expressed in Escherichia coli at 125 to 2000 uM by nondenaturing PAGE analysis in presence of Mg2+ and K+. In a few lines:
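YePBGS (2 μg) preincubated 20 min at 37 °C in BTP pH 8.0 buffer with K+, Mg2+ and wALADin1. Run on 7.5% nondenaturing PAGE; Coomassie stain and in-gel activity (100 mM KCl, 10 mM MgCl2, 500 μM 5-ALA) read with Ehrlich's reagent.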

The target of assay [5] is T2, Delta-aminolevulinic acid dehydratase, chloroplastic (Pisum sativum) (UniProt P30124).
T2 sequence (whole entry): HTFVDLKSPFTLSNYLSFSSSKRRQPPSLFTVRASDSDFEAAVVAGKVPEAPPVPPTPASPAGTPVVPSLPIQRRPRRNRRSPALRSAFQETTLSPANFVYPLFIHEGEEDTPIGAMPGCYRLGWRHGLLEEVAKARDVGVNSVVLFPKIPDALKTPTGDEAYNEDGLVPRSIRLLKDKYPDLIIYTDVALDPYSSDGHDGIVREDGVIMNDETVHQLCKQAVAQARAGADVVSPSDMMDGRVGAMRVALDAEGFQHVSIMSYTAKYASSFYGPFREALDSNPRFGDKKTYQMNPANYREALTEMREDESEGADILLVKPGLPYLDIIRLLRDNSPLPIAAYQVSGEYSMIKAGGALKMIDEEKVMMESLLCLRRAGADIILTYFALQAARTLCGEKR
The assay is described as follows: Partial competitive inhibition of Pisum sativum PBGS using 5-ALA as substrate at 6.25 to 100 uM in presence of MgCl2. Particulars: Lathyrus oleraceus.

For assay [6], the target named is Delta-aminolevulinic acid dehydratase (Pseudomonas aeruginosa (strain ATCC 15692 / PAO1 / 1C / PRS 101 / LMG12228)) (UniProt Q59643). Briefly: Stimulation of Pseudomonas aeruginosa PAO1 recombinant PBGS assessed as stabilization of dimeric form at 8 to 2000 uM by nondenaturing PAGE analysis in presence of Mg2+ and K+ and 5-ALA.
Assay [7] has as its target Delta-aminolevulinic acid dehydratase (Pseudomonas aeruginosa (strain ATCC 15692 / PAO1 / 1C / PRS 101 / LMG12228), UniProt Q59643). Briefly: Inhibition of Pseudomonas aeruginosa PAO1 recombinant PBGS using 5-ALA as substrate. A digest of the protocol:
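Turnover kept at or below 30%. Porphobilinogen measured with Ehrlich's reagent. IC50 by variable-slope fit of activity normalized to DMSO control.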

Assay [8] deals with T3, Delta-aminolevulinic acid dehydratase (Escherichia coli (strain K12)) (UniProt P0ACB2).
T3 sequence (whole entry): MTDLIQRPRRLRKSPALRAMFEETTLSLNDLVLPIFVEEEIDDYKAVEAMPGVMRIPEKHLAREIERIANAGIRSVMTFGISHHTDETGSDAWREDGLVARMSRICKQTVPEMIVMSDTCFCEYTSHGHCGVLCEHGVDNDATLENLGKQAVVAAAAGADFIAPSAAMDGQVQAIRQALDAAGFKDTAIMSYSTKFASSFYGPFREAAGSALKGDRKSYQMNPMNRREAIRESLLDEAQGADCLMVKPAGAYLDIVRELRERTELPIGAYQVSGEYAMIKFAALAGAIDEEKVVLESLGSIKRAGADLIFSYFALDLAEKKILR
The assay is described as follows: Stimulation of Escherichia coli recombinant PBGS using 5-ALA as substrate at 10 to 1000 uM at pH 8 in presence of MgCl2 and KCl.

Assay [9] addresses Delta-aminolevulinic acid dehydratase (Pseudomonas aeruginosa (strain ATCC 15692 / PAO1 / 1C / PRS 101 / LMG12228)) (UniProt Q59643). Briefly: Competitive inhibition of Pseudomonas aeruginosa PAO1 recombinant PBGS using 0.2 mM 5-ALA as substrate assessed as increase in Km at 50 to 200 uM at pH 7.5 by Michaelis-Menten plot analysis in presence of MgCl2. In a few lines: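 PaPBGS under "standard inhibitory" conditions (100 mM Tris-HCl pH 7.5, 1 mM MgCl2, no KCl). 5-ALA varied for substrate-response curves at several wALADin1 levels; KM and VMAX derived from the fits. Incubation at 36 °C.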

For assay [10], the target named is Delta-aminolevulinic acid dehydratase (Yersinia enterocolitica W22703) (UniProt F4MUJ9). Briefly: Inhibition of Yersinia enterocolitica recombinant PBGS expressed in Escherichia coli using 5-ALA as substrate at 50 to 200 uM at pH 7 to 8.5 by buffer scan assay.
In assay [11] the target is Delta-aminolevulinic acid dehydratase (Yersinia enterocolitica W22703, UniProt F4MUJ9). The assay is described as follows: Stimulation of Yersinia enterocolitica recombinant PBGS expressed in Escherichia coli using 5-ALA as substrate.
The target in assay [12] is T2, Delta-aminolevulinic acid dehydratase, chloroplastic (Pisum sativum). The assay is described as follows: Inhibition of Pisum sativum PBGS using 10 mM 5-ALA as substrate assessed as decrease in enzyme activity at 6.25 to 100 uM in presence of MgCl2. As to conditions: Lathyrus oleraceus.
The target in assay [13] is Delta-aminolevulinic acid dehydratase (Pseudomonas aeruginosa (strain ATCC 15692 / PAO1 / 1C / PRS 101 / LMG12228)) (UniProt Q59643). The assay is described as follows: Stimulation of Pseudomonas aeruginosa PAO1 recombinant PBGS assessed as stabilization of octameric form at 250 uM at pH 7 to 8.5 by nondenaturing PAGE analysis in presence of Mg2+ and K+.
Assay [14] has the same target. Briefly: Stimulation of Pseudomonas aeruginosa PAO1 recombinant PBGS using 5 mM 5-ALA as substrate assessed as increase in Vmax at 10 to 10000 uM at pH 8 by buffer scan assay in presence of MgCl2. In a few lines: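 Mg2+ or substrate response curves recorded with and without wALADin1; VMAX, KM and Mg2+ affinity derived from the fits.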

Activity calls are given as the source filed them. The calls are words filed in the database; no cut-off is given here.

Delta-aminolevulinic acid dehydratase (Pseudomonas aeruginosa (strain ATCC 15692 / PAO1 / 1C / PRS 101 / LMG12228)), sequence (Q59643 whole entry): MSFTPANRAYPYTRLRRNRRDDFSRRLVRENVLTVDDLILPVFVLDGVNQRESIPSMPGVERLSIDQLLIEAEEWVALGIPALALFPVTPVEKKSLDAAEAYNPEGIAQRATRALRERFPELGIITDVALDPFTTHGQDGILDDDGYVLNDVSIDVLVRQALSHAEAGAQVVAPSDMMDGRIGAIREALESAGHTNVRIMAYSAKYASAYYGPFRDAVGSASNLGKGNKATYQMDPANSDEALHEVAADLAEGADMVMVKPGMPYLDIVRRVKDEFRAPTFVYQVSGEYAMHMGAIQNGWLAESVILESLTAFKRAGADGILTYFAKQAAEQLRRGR
Delta-aminolevulinic acid dehydratase (Yersinia enterocolitica W22703), sequence (F4MUJ9 as listed by the source): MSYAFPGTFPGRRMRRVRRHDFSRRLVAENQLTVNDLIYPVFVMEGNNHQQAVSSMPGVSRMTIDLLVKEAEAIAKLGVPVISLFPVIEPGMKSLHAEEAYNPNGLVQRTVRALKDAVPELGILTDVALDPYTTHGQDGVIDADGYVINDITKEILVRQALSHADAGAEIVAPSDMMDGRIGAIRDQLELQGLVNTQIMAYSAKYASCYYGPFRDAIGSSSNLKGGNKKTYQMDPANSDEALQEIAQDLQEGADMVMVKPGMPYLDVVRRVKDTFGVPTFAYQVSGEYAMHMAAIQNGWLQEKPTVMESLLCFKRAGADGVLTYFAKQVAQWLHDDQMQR
Delta-aminolevulinic acid dehydratase (Pseudomonas aeruginosa (strain ATCC 15692 / PAO1 / 1C / PRS 101 / LMG12228), UniProt Q59643), sequence (Q59643 whole entry): as the sequence (Q59643 whole entry) above
Delta-aminolevulinic acid dehydratase (Yersinia enterocolitica W22703, UniProt F4MUJ9), sequence (F4MUJ9 whole entry, one chain of several): as the sequence (F4MUJ9 as listed by the source) above

Consider `O=C(O)c1ccc2c(c1)nc(CCNC(=O)c1cccs1)n2Cc1cccc(C(F)(F)F)c1`, for which the outcome in assay [1], in assay [8], in assay [13] and in assay [14] was Active. The concentration for half-maximal inhibition (IC50) in [2] is 11.1 µM; in assay [7], 79 µM. In addition, the Smax in [3] stood at 123%. Also, the result in [4] and in assay [6] was inactive. Moreover, the inhibition result in assay [5], in [9], in assay [10] and in assay [12] was “Active” each time. In assay [11], the 50% effective concentration (EC50) came out at 66 µM.

The record behind these values is ChEMBL document CHEMBL3286371, “wALADin benzimidazoles differentially modulate the function of porphobilinogen synthase orthologs” (J Med Chem, 2014).
